Hit rate of the full screen: of about 60,000 compounds, about 60 (0.1%) were called active. Only a selection was taken, and actives are over-represented in it overall. Unmarked numbers belong to inactive results.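 How the source made its calls: active means activation above the screen-wide mean plus 3 SD (cut at about 4.5% in these data, passing the limit was not always enough); inactive means the rest, inconclusive results apart.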
Each compound was assayed against Sphingosine 1-phosphate receptor 3 (Homo sapiens) (UniProt Q99500) (assay: human S1P3 receptor agonists, primary screen, cell-based, primary and confirmation, NFAT-BLA reporter (AID 373)). Conditions: S1P3 NFAT-BLA reporter cells, agonism, FRET ratio, at 4.5 µM, stronger effect = higher value, relative to 1 µM S1P, basal subtracted.
Outline: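 Material: Human S1P3 NFAT-BLA reporter CHO cells | Incubation: Overnight plating, 4 h compound 37 °C, 2 h substrate RT | Signal: FRET β-lactamase substrate fluorescence, excitation 405 nm, 460/535 nm emission ratio, background-subtracted | Compound: 4.5 µM final, single dose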

Sphingosine 1-phosphate receptor 3 (Homo sapiens), sequence (Q99500 whole entry, looked up): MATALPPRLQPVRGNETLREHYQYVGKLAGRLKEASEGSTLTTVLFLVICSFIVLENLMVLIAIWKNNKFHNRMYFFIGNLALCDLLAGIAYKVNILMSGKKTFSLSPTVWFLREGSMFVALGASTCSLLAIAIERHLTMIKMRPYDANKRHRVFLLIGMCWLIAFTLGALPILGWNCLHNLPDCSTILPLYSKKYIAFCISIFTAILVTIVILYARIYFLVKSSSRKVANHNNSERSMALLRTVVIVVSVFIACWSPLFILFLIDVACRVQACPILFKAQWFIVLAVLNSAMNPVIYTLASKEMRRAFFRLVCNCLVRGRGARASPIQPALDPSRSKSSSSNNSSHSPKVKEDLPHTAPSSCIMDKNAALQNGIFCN

| Structure (SMILES) | activation |
| --- | --- |
| CC(C)c1ccc(NC(=O)NC2CCCCC2)cc1 | 0% |
| Cc1ccc2nc(NC(=O)C3CCN(S(=O)(=O)c4ccc5c(c4)oc(=O)n5C)CC3)sc2c1 | -0.9% |
| O=C(O)CCCC(=O)Nc1ccccc1-n1ccnc1 | -0.2% |
| CCCOc1cccc(C(=O)Nc2nnn(CCC)n2)c1 | 0% |
| COc1ccc(-c2noc(COc3ccc(Cl)c(C)c3)n2)cc1 | -0.7% |
| Cc1cc(C)nc(N(C#N)CC(=O)Nc2ccccc2)n1 | -0.7% |
| Cc1nn(-c2cc(Cl)ccc2N)c(=O)c2ccccc12 | -1.6% |
| CCOCC(=O)NCc1ccc2c(c1)cc(C)n2C | -0.3% |
| CN(CC(=O)NC1CCCCC1)S(=O)(=O)c1cccc2cccnc12 | -1.1% |
| COc1ccc(S(=O)(=O)N2CCC(C(=O)N3CCOCC3)CC2)cc1OC | -0.8% |
| Cc1ccn2cc(C(=O)NC3CCN(Cc4ccccc4)CC3)nc2c1 | -0.2% |
| CC(=O)N1CCN(C(=O)Nc2cccc(C(F)(F)F)c2)CC1 | -0.4% |
| O=C(Nc1nccs1)C1CCCN1S(=O)(=O)c1cccc2cccnc12 (configuration not stated) | -0.3% |
| Cc1cccc2c1N(CC(=O)OC(C)C)C(=O)C2=O | -0.6% |
| COc1ccccc1Nc1ncnc2c1oc1ccccc12 | -1% |
| Cc1cnc(NC(=O)CSc2nnc(-c3ccc(Cl)cc3Cl)n2N)s1 | -0.7% |
| CC12CN3CC(C)(CN(C1)C3c1ccc(Cl)cc1Cl)C2=O (configuration not stated) | -0.5% |
| CC(=O)Nc1ccc(NS(=O)(=O)c2cc(C)sc2C)cc1 | -0.3% |
| Cc1ccc(S(=O)(=O)N2CCC(N3CCCCCC3)CC2)cc1 | -2.7% |
| CC1COC2C(O1)N(S(C)(=O)=O)CCN2S(C)(=O)=O (configuration not stated) | -1.9% |
| CCOc1ccc(C2C(C(=O)O)c3ccccc3C(=O)N2CCN2CCOCC2)cc1 (configuration not stated) | -0.7% |

| Structure (SMILES) | activation |
| --- | --- |
| CC(C)N(C(=O)Cn1c(SCC(=O)N2CCN(c3ccccc3)CC2)nc2ccccc21)C(C)C | 0.4% |
| CCn1c(SCC(=O)Nc2cccc(F)c2)nnc1-c1cc2cc(Br)ccc2o1 | 0.7% |
| CC1CCN(C(=O)CSc2ccc3nnc(-c4cccc(F)c4)n3n2)CC1 | -0.5% |
| CCOc1ccc(OCC)c(NC(=O)C(NS(=O)(=O)c2ccc3c(c2)oc(=O)n3C)C(C)C)c1 (configuration not stated) | 0.3% |
| CC1CCN(Cc2nc3c(c(=O)n(C)c(=O)n3C)n2CCc2ccccc2)CC1 | -0.7% |
| CCc1c(C)c2c(C)[nH]nc2oc1=O | 0.6% |
| CCCCC(=O)N(c1ccc(OC)cc1)C1C=CS(=O)(=O)C1 (configuration not stated) | -0.5% |
| COc1ccc(-c2nc(CS(=O)CC(=O)NCc3cccnc3)c(C)o2)cc1OC (configuration not stated) | -0.9% |
| CCn1c(SCC(=O)NCc2ccco2)nnc1-c1ccc(N)cc1 | 1.1% |
| CCN(CC)S(=O)(=O)c1ccc2nc(COC(=O)c3n[nH]c4ccccc34)[nH]c2c1 | 0% |
| C[N+](C)(C)CCOP(=O)([O-])OC[C@H](O)CO | -3.9% |
| c1ccc(Nc2n[nH]nc2-c2ccccc2)cc1 | -1.7% |
| O=C(c1ccc(-n2cnnn2)cc1)N1CCN(C(c2ccccc2)c2ccccc2)CC1 | 0.7% |
| O=C(NCc1cn2ccsc2n1)Nc1cccc(Cl)c1 | 1.1% |
| Cc1cccc(CSc2nnc(Cn3c(=O)sc4ccccc43)n2C)c1 | -0.9% |
| Cc1cc(C)cc(N(CC(=O)NCC2CCCO2)S(=O)(=O)c2c(C)noc2C)c1 (configuration not stated) | -0.2% |
| CCOC(=O)c1ccc(-c2ccc(C(=O)Nc3cccnc3)o2)cc1 | 0.3% |
| Cc1ccc(-c2noc(CCC(=O)Nc3ccccc3N3CCN(C)CC3)n2)cc1 | 0.8% |
| CCN(CC)CCCN1C(=O)C(=O)/C(=C(/O)c2c(C)nc3ccccn23)C1c1ccc(C)o1 (configuration not stated) | 0.3% |
| CNC(=O)Nc1cc(C(C)(C)C)no1 | -0.1% |
| COc1ccc(CCn2c(-c3ccco3)nc3nc4ccccc4nc32)cc1OC | -1.1% |

| Structure (SMILES) | activation |
| --- | --- |
| Cc1ccc(-c2c3c(=O)n(C)c(=O)n(C)c3cn2-c2ccccc2O)cc1 | 0.1% |
| COc1cccc(-n2c(Cc3cc(=O)[nH]c(=O)[nH]3)nnc2SCC(=O)Nc2ccccc2)c1 | 0.3% |
| Cc1cccc(NC(=O)COc2ccc(Br)cc2C)n1 | -1% |
| Cc1cc(/C=N/n2cnnc2)c(C)n1-c1ccc2ncccc2c1 | 0.1% |
| CCOCCCNC(=O)Cc1cc(=O)[nH]c(=O)[nH]1 | 0.5% |
| O=S(=O)(Nc1ccccc1N1CCOCC1)c1ccc(Cl)s1 | 0.7% |
| O=c1cc(Cn2nnc(-c3ccc(Cl)cc3)n2)nc2sccn12 | -0.5% |
| O=C(CSc1nnc(-c2ccco2)n1-c1ccccc1)NCCc1ccccc1 | 0% |
| COc1ccc(C(=O)c2oc3ccc(Br)cc3c2NC(C)=O)cc1 | -0.9% |
| Cc1cc(C)c(NC(=O)CS(=O)CC(=O)Nc2cccnc2)c(C)c1 (configuration not stated) | 0.3% |
| COc1ccc(-n2nnc3c(=O)n(CC(=O)N4CCC(Cc5ccccc5)CC4)cnc32)cc1 | -0.4% |
| Cc1ccc(C(=O)N(CN2CCCC2=O)c2ccc(F)cc2)cc1 | -1.3% |
| CC1CC(C)CN(CC(=O)Nc2ccc(S(N)(=O)=O)cc2)C1 (configuration not stated) | -0.9% |
| CN(C)c1nc2n(c(=O)n1)CCO2 | 0.6% |
| c1ccc2c(c1)OCC(c1nn3cnnc3s1)O2 (configuration not stated) | -0.3% |
| Cc1ccc(C(c2sc3nc(C)nn3c2O)N2CCN(c3ccc(F)cc3)CC2)cc1 (configuration not stated) | 0.6% |
| CC(C)(C)Oc1ncc(Br)c(OC(C)(C)C)n1 | -0.4% |
| N#Cc1c(N)n(CCOC(=O)c2ccc(Cl)cc2)c2nc3ccccc3nc12 | 2.5% |
| COc1ccc(C(C)=O)cc1COC(=O)Cn1cnc2ccccc2c1=O | 0.7% |
| Cc1cc(C(F)(F)F)nn1CC(=O)N1CCCC1 | -0.4% |
